hiPSC survival – hiPSC single-cell survival enhancement; ATPlite luminescence; 100% = ROCK inhibitor wells, 0% = DMSO; survival enhancement, % at 20 µM; 0.044% of 360,000 active; in the data active means survival enhancement above about 18%;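 further: cells exposed to compounds for 16 hours before the ATP read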
APJ antag – APJ receptor antagonism. P35414. CHO-K1 APJ beta-arrestin complementation, luminescence. inhibition, % at 20 µM. 0.32% of 330,000 active;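 active means inhibition above about 40% at 20 µM, limit read from the data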;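 further: cells challenged with 10 nM apelin-13 agonist together with compound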
CCR6 antag – CCR6 (human) receptor antagonism; P51684; CHO-K1 CCR6 PathHunter beta-arrestin, luminescence, CCL20-stimulated; inhibition, % at 20 µM; 0.49% of 340,000 active; AID 493098;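 active means compounds whose inhibition of the agonist-driven luminescence signal at 20 µM reaches about 50%, limit read from the data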;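 further: cells stimulated with CCL20 at 14 nM final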
APJ ag – APJ receptor agonism; activation, % at 20 µM; P35414; 0.11% of 330,000 active; AID 2520; CHO-K1 APJ PathHunter beta-arrestin, luminescence; 0% DMSO wells, 100% apelin;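 active means activation more than six SD over the plate average, tested at 20 µM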
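Assay system: CHO-K1 cells stably expressing ProLink-tagged human APJ and arrestin–beta-gal acceptor. Compound dosing: 20 µM single point, 1% DMSO. Times: 16-18 h seeding, 90 min dark compound exposure, 60 min detection. Detection: beta-gal luminescence. Evaluation: APJ–arrestin association signal. Controls: negative DMSO alone, positive Apelin-13 at 10 nM.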
CXCR6 inh – blocks human CXCR6 beta-arrestin recruitment; CHO-K1 PathHunter CXCR6 beta-arrestin, luminescence; 0.36% of 360,000 active; O00574; inhibition, % at 20 µM; AID 602244; in the data active means inhibition above about 34%, passing the limit was not always enough;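 further: antagonist mode with CXCL16 agonist at 10 nM final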
DAGLB inh – blocks human DAGLB lipase activity. 0.059% of 340,000 active. HEK293T DAGLB membrane lysate, EnzChek fluorogenic substrate. inhibition, % at 5.17 µM. Q8NCG7. AID 504411; in the data active means inhibition above about 34%
Target sequence (Q8NCG7 whole entry, looked up): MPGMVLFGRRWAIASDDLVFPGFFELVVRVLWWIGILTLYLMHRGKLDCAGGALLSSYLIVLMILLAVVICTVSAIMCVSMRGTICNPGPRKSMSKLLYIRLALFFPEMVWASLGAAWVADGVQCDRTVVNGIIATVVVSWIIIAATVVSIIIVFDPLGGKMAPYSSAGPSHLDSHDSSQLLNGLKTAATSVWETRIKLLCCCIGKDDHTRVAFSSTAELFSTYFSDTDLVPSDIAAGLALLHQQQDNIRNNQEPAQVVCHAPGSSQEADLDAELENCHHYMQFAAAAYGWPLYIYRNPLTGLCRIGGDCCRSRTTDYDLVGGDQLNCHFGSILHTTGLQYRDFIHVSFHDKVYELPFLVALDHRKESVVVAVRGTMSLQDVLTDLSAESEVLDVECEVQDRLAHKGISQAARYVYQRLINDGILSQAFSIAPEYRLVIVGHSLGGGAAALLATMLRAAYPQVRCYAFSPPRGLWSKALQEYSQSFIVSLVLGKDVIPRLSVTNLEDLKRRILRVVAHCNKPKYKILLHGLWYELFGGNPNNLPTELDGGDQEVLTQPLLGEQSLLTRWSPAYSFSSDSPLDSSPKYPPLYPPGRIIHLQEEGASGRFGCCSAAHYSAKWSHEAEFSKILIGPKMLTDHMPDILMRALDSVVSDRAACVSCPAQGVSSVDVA
APJ antag confirm – confirmation of human APJ apelin receptor antagonists; shares compounds with APJ antag; APJ beta-arrestin recruitment, luminescence, antagonist mode; inhibition, % at 20 µM; 66% of 950 active; AID 2766; in the data active means inhibition above about 50%
A number is an active result; n = inactive; x = no result shown. In the library only some 0.86% were active in any assay of this set; here they are far more common.

SMILES	hiPSC survival	APJ antag	CCR6 antag	APJ ag	CXCR6 inh	DAGLB inh	APJ antag confirm
COc1ccc2c(c1)C(=O)[C@@H](O)[C@H](c1ccc(OC)c(Br)c1)O2	n	40.0	59.1	n	n	n	79.7
O=S(=O)(c1cccc(Cl)c1Cl)N1CCCCC1	n	40.4	n	n	n	n	n
C1=C(CCNCC2CC2)CCCC1	n	41.4	n	n	n	n	n
COc1ccc(-c2csc(NC(=S)NC(=O)c3cc4ccccc4o3)n2)cc1Br	n	45.1	n	n	n	n	n
Cc1ccc2c(c1)C(=O)C(=O)N2c1ccc(Cl)cc1	n	44.6	n	n	n	n	85.9
NS(=O)(=O)c1ccc(N=Nc2c[nH]c(=O)c(O)c2)cc1	n	53	71	n	44	n	90
COc1ccc(NCc2nnc(-c3ccccc3)o2)cc1	n	n	n	n	n	n	x
Cc1ccc(S(=O)(=O)N2CC3=C(C2)C2CC2(C)C3)cc1 (stereo not drawn)	n	x	x	x	n	x	x
CC(=O)c1c(C)c(C)c2n1CCn1c(C)ccc1-2	n	n	n	n	n	n	x
CCNC(=O)C1(C)CCN1Cc1cc(-c2ccccc2)n(C)n1 (stereo not drawn)	n	x	x	x	n	x	x
Cc1ccc(-n2c3c(c(=O)[nH]c2=O)C(NS(=O)(=O)c2ccc(Cl)cc2)(C(F)(F)F)C(=O)N3)cc1 (stereo not drawn)	n	n	n	n	n	n	x
Nc1nnc(SCC(=O)Nc2ccc(Cl)c(C(=O)O)c2)s1	n	45.5	n	n	n	n	n
C/C(CC(=O)NCc1ccccc1)=N\NC(=O)c1cnccn1	n	n	n	n	n	n	x
CCOc1ccc(CCNC(=O)c2cccnc2N2CCCC2)cc1OCC	n	58.3	n	n	n	n	51.7
CCOC(=O)[C@]12CCCC=C1N(Cc1ccc(Cl)cc1Cl)C(=O)[C@H](CC(=O)NCc1cccc3ccccc13)C2	n	x	x	x	n	x	x
COc1ccc(C(CNC(=O)C(=O)Nc2ccc3c(c2)OCCO3)N2CCN(C)CC2)cc1 (stereo not drawn)	n	n	n	n	n	n	x
O=C(CN1C(=O)C2C3CCC(C3)C2C1=O)OCC(=O)c1cccc([N+](=O)[O-])c1 (stereo not drawn)	n	61	62	n	n	n	89
Oc1ccccc1/C=N/Nc1cc(N2CCCC2)nc(N2CCCC2)n1	n	42.3	n	n	n	n	n
CC1=C/C(=C(/c2cc(C)c(O)c(Br)c2)c2ccccc2S(=O)(=O)O)C=C(Br)C1=O	n	46	64	n	43	n	86
CCCn1nc([N+](=O)[O-])c(C(C#N)c2nc3ccccc3s2)c(Cl)c1=O (stereo not drawn)	n	61.9	50.5	n	n	67.5	66.2
CCc1noc(C)c1C(=O)NC1CC(C)(C)Cc2c1cnn2-c1ccccc1 (stereo not drawn)	n	41.2	x	n	n	n	n
COc1ccc(-c2csc(NC(=S)NC(=O)/C=C/c3ccc(C(C)C)cc3)n2)cc1OC	n	41.3	n	n	n	n	n
COc1cc(/C=C2\SC(=S)N(N3CCOCC3)C2=O)ccc1O	n	50.6	n	n	40.1	n	70.2
C[C@H](CO)N1C[C@H](C)[C@@H](CN(C)Cc2cccc(O)c2)OCc2cnnn2CCCC1=O	n	x	x	x	n	n	x
O=C(CCN1C(=O)C2C3CC(C(Br)C3Br)C2C1=O)OCC(=O)c1cccc([N+](=O)[O-])c1 (stereo not drawn)	n	59	55	n	n	n	100
SMILES	hiPSC survival	APJ antag	CCR6 antag	APJ ag	CXCR6 inh	DAGLB inh	APJ antag confirm
O=C(Nc1ccc(S(=O)(=O)N2CCOCC2)cc1)c1cc(S(=O)(=O)N2CCOCC2)ccc1Cl	n	n	n	n	n	n	x
CC1=NN(c2ccc(C)cc2)C(=O)/C1=C/c1ccc(-c2cc([N+](=O)[O-])ccc2O)o1	n	46.7	72.5	n	41.5	n	92.5
c1ccc(NNC2=NCCS2)cc1	n	46	n	n	n	n	n
O=C(Nc1ccc(Cl)c(Cl)c1)c1ccc(Cl)c(Cl)c1	n	n	n	n	n	n	x
O=C(NC(O)C(=O)c1ccccc1)c1cccs1 (stereo not drawn)	n	48	n	n	n	n	n
CCNc1c(C(=O)O)ccc2c1C(=O)c1ccccc1C2=O	n	n	n	n	n	n	x
C[C@H](CO)N1C[C@H](C)[C@@H](CN(C)Cc2ccc(Oc3ccccc3)cc2)Oc2c(NC(=O)c3ccncc3)cccc2C1=O	n	n	n	n	n	n	x
COc1cc(/C=C(\C#N)C(=O)c2ccc(O)c(O)c2)cc(I)c1O	n	42.4	57.3	n	n	n	59.9
COc1ccc(-c2csc(NC(=S)NC(=O)c3ccccc3)n2)cc1Br	n	n	n	n	n	x	x
CCOC(=O)c1c(C)nc2sc(C(=O)Nc3ccc(C(C)=O)cc3)c(N)c2c1-c1ccc(OC)cc1	n	51.1	n	n	n	n	n
Cc1cccc2c1N(CCCOc1ccccc1)C(=O)C2=O	n	44.4	n	n	n	n	75.7
CCOC(=O)c1ccc(Nc2ncnc3c2cnn3C)cc1	n	n	n	n	n	n	x
CN(CC(=O)NCc1ccc2c(c1)OCO2)S(=O)(=O)c1ccc(F)cc1	n	n	n	n	n	n	x
COc1cc(/C=C2/SC(=S)N(Cc3ccccc3)C2=O)ccc1O	n	46.9	59.1	n	n	n	102.8
CC(C)N1CCN(c2ccncc2S(=O)(=O)N2CCN(C)CC2)CC1	n	x	x	x	n	n	x
O=[N+]([O-])c1ccc(N=Nc2ncc[nH]2)cc1	n	41.1	67.8	n	51.6	n	88.4
Cc1ccc(C(=O)COC(=O)CCN2C(=O)C3C4CCC(C4)C3C2=O)cc1[N+](=O)[O-] (stereo not drawn)	n	50	n	n	n	n	n
Cc1cccc(OCCN2C(=O)C(=O)c3cc(C)ccc32)c1	n	n	n	n	n	n	x
COc1ccc(NC2CCCN(C(=O)C3=NN(C)C(=O)CC3)C2)cc1OC (stereo not drawn)	n	n	n	n	n	n	x
ON1C(c2ccc(Cl)cc2Cl)N(O)[C@H]2CCCC[C@H]21 (stereo partly drawn)	n	55.2	79.9	n	n	n	85.4
CCN(CC)c1ccc(C(=O)NC(=S)Nc2cc(S(=O)(=O)N3CCOCC3)ccc2-n2cncn2)cc1	n	41.1	n	n	n	n	81.5
CC(C)(C)NC(=O)/C(=C/c1ccco1)c1ccccc1	n	n	n	n	n	n	x
CCN1C=C(Cc2cccs2)C2=C(C1)C(c1cccs1)C(C#N)=C(N)O2 (stereo not drawn)	n	40.8	n	n	n	n	n

Screens: PubChem BioAssay, several laboratories
